Source: ChEMBL document CHEMBL2176917, “Effect of the prosthetic group on the pharmacologic properties of 18F-labeled rhodamine B, a potential myocardial perfusion agent for positron emission tomography (PET)” (J Med Chem, 2012)

How the values were obtained:
Nucleic Acid [1] = experiment: Ratio of drug level in heart to bone in rat at 1.1 to 2.2, iv after 60 mins; type: ADME, organism-based; settings: in vivo, 1 h
Outline: (§1)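 Five rats per compound each received 1.1–2.2 MBq of tracer in 10% EtOH/saline by tail vein. They were killed by CO2 at 60 min p.i., and selected tissues were excised, weighed and counted for 18F. %ID/g was calculated against a standard prepared from the injectate. Unpaired two-tailed t test.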

Nucleic Acid [2] = experiment: Ratio of drug level in heart to liver in rat at 1.1 to 2.2, iv after 60 mins; type: ADME, organism-based; settings: in vivo, 1 h; outline: as §1
[3] = Ratio of drug level in heart to blood in rat at 1.1 to 2.2, iv after 60 mins; type: ADME, organism-based; settings: heart and blood (heart-to-blood ratio)
Outline: (§2)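 Five rats per tracer received 1.1–2.2 MBq (30–60 µCi) of the 18F-labeled rhodamine ester in 100 µL 10% EtOH/saline through the tail vein after 0.2 µm filtration. They were killed by CO2 asphyxia at 60 min p.i. Excised tissues were weighed and counted for 18F. %ID/g was calculated against an injectate standard. Heart-to-blood ratios were derived from these values.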

Nucleic Acid [4] = experiment: Ratio of drug level in heart to lung in rat at 1.1 to 2.2, iv after 60 mins; type: ADME, organism-based; settings: in vivo, 1 h; outline: as §1
Muscle tissue = experiment: Biodistribution in rat muscle at 1.1 to 2.2, iv after 60 mins; type: ADME, organism-based; settings: in vivo, 1 h; outline: as §2
Rattus norvegicus = experiment: Biodistribution in rat gut at 1.1 to 2.2, iv after 60 mins; type: ADME, organism-based; settings: in vivo, 1 h; outline: as §2
Liver [5] = experiment: Biodistribution in rat liver at 1.1 to 2.2, iv after 60 mins; type: ADME, organism-based; settings: in vivo, 1 h; outline: as §2
Blood = experiment: Biodistribution in rat blood at 1.1 to 2.2, iv after 60 mins; type: ADME, organism-based; settings: in vivo, 1 h; outline: as §2
Liver [6] = experiment: Drug uptake in rat liver at 3.7 to 5.6 MBq after 60 mins by PET analysis; type: ADME, tissue-based; settings: in vivo, 1 h
Outline: (§3)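 Each group of at least five rats was injected with 100 µL of filtered tracer (3.7–5.6 MBq, 100–150 µCi) in 10% EtOH/saline under isoflurane anesthesia (2–4% in air). MicroPET acquisition began as soon as possible after injection and ran 60 min in list mode. Images were reconstructed by 2D OSEM as one 60 min image or six 10 min frames. Time-activity curves for organs were expressed as kBq/cm3.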

[7] = Metabolic stability of the compound in mouse serum at 3.7 to 5.6 MBq after 120 mins; type: ADME, cell-free; settings: read-out: Stability
Outline: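 Radiotracer (3.7–5.6 MBq) in 10% EtOH/PBS was added to serum pre-equilibrated at 37°C, shaken and incubated at 37°C. Aliquots were taken at 15, 30, 60 and 120 min and quenched with cold absolute EtOH. They were held on ice for 5 min, passed through a 30 kD cutoff filter at 4°C, and the water-diluted filtrate was analysed by radio-HPLC for intact tracer. A PBS incubation ran in parallel.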

Liver [8] = experiment: Drug uptake in rat liver at 3.7 to 5.6 MBq after 30 mins by PET analysis; type: ADME, tissue-based; settings: in vivo, 0.5 h; outline: as §3
Heart = experiment: Drug uptake in rat heart at 3.7 to 5.6 MBq after 5 mins by PET analysis; type: ADME, tissue-based; settings: in vivo; outline: as §3
Kidney = experiment: Drug excretion in rat kidney at 3.7 to 5.6 MBq after 60 mins by PET analysis; type: ADME, tissue-based; settings: in vivo, 1 h; outline: as §3
[9] = Drug excretion in rat gut at 3.7 to 5.6 MBq after 60 mins by PET analysis; type: ADME, tissue-based; settings: in vivo, 1 h; outline: as §3
[10] = Drug uptake in rat myocardium at 3.7 to 5.6 MBq after 60 mins by PET analysis; type: ADME, tissue-based; settings: in vivo, 1 h; outline: as §3
[11] = Metabolic stability of the compound in human serum at 3.7 to 5.6 MBq after 120 mins; type: ADME, cell-free; settings: read-out: Stability
Outline: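 Tracer (3.7–5.6 MBq) in 20 µL 10% EtOH/PBS was added to 200 µL of mouse, rat or human serum, or to PBS, prewarmed to 37°C, then shaken and incubated at 37°C. At 15, 30, 60 and 120 min, aliquots were quenched with cold ethanol and kept on ice. Samples were filtered (30 kD cutoff, 4°C), diluted with water and analysed by radio-HPLC for intact tracer.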

Liver [12] = experiment: Drug uptake in rat liver at 3.7 to 5.6 MBq after 5 mins by PET analysis; type: ADME, tissue-based; settings: in vivo; outline: as §3
Spleen (mouse) = experiment: Drug uptake in mouse spleen at 3.7 to 5.6 MBq after 60 mins by PET analysis; settings: in vivo, 1 h
Kidney (mouse) = experiment: Drug uptake in mouse kidney at 3.7 to 5.6 MBq after 60 mins by PET analysis; settings: in vivo, 1 h
Intestine (mouse) = experiment: Drug uptake in mouse intestine at 3.7 to 5.6 MBq after 60 mins by PET analysis; settings: in vivo, 1 h
Gall bladder (mouse) = experiment: Drug uptake in mouse gall bladder at 3.7 to 5.6 MBq after 60 mins by PET analysis; settings: in vivo, 1 h
[13] = Ratio of drug level in heart to blood in Sprague-Dawley rat after 60 mins; type: ADME; settings: heart and blood (heart-to-blood ratio)
Nucleic Acid [14] = experiment: Ratio of drug level in heart to liver in Sprague-Dawley rat after 60 mins; type: ADME, tissue-based; settings: in vivo, 1 h
Nucleic Acid [15] = experiment: Ratio of drug level in heart to liver in Wistar rat after 60 mins; type: ADME, tissue-based; settings: in vivo, 1 h
[16] = Ratio of drug level in heart to blood in Sprague-Dawley rat after 5 mins; type: ADME; settings: heart and blood (heart-to-blood ratio)

| Kp at 1 h [13] | Ratio (Nucleic Acid [14]) | Structure (SMILES) | Kp at 1 h [3] | Drug uptake (Muscle tissue) [% ID/g] | Drug uptake (Rattus norvegicus) [% ID/g] | Drug uptake (Liver [5]) [% ID/g] | Drug uptake (Blood) [% ID/g] | Drug uptake (Liver [6]) | remaining at 2 h [7] [%] | Drug uptake (Heart) [kBq/cm3] | Drug excretion (Kidney) | Drug excretion [9] | Drug uptake [10] | remaining at 2 h [11] [%] | Drug uptake (Liver [12]) [kBq/cm3] | Drug uptake (Spleen (mouse)) | Drug uptake (Kidney (mouse)) | Drug uptake (Intestine (mouse)) | Drug uptake (Gall bladder (mouse)) | other results |
| --- | --- | --- | --- | --- | --- | --- | --- | --- | --- | --- | --- | --- | --- | --- | --- | --- | --- | --- | --- | --- |
|  |  | CCN(CC)c1ccc2c(-c3ccccc3C(=O)OCC[18F])c3ccc(=[N+](CC)CC)cc-3oc2c1.Cc1ccc(S(=O)(=O)[O-])cc1 | 25.8 | 0.16 | 2.4 | 0.89 | 0.08 | Active | 25 |  |  |  |  |  |  |  |  |  |  | Ratio (Nucleic Acid [1]): 4.6; Ratio (Nucleic Acid [2]): 2.3; Ratio (Nucleic Acid [4]): 1.6 |
|  |  | CCN(CC)c1ccc2c(-c3ccccc3C(=O)OCCOCC[18F])c3ccc(=[N+](CC)CC)cc-3oc2c1.Cc1ccc(S(=O)(=O)[O-])cc1 | 10 | 0.54 | 1.69 | 0.49 | 0.25 | Active | 97.1 | 69 | Active | Active | Active | 97.1 | 59 | Active | Active | Active | Active | Drug uptake (Liver [8]): Active |
|  |  | CCN(CC)c1ccc2c(-c3ccccc3C(=O)OCCOCCOCC[18F])c3ccc(=[N+](CC)CC)cc-3oc2c1.Cc1ccc(S(=O)(=O)[O-])cc1 | 5.4 | 0.32 | 0.44 | 0.25 | 0.19 | Active |  | 16 | Active | Active | Active |  | 15 | Active | Active | Active | Active |  |
| 13.7 | 3.7 | CC(C)(C)n1ncc(OCc2ccc(COCC[18F])cc2)c(Cl)c1=O [FLURPIRIDAZ F 18] |  |  |  |  |  |  |  |  |  |  |  |  |  |  |  |  |  | Ratio (Nucleic Acid [15]): 5.4 |
|  |  | CCN(CC)c1ccc2c(-c3ccccc3C(=O)OCCC[18F])c3ccc(=[N+](CC)CC)cc-3oc2c1.Cc1ccc(S(=O)(=O)[O-])cc1 | 26.4 | 0.3 | 2.53 | 0.55 | 0.05 | Active |  | 66 | Active | Active | Active | 99 | 65 |  |  |  |  |  |
| 75 | 9.2 | [18F]c1ccc([P+](c2ccccc2)(c2ccccc2)c2ccccc2)cc1 [BFPET F-18] |  |  |  |  |  |  |  |  |  |  |  |  |  |  |  |  |  | Kp at 5 min [16]: 11 |
